The values that follow come from ChEMBL document CHEMBL3244368, “[3-(1,4-Cyclohexadienyl)-L-alanine,8-lysine]vasopressin: synthesis and some pharmacological properties” (J Med Chem, 1979).

Starred links: 1 amine or outer side, 2 acyl side, 3 side chain; linkers in the order of their positions; H or OH if unused. Positions of bridges follow the written chain, without caps; N, C: chain ends. Non-standard residues stand in square brackets, D forms with d. Residues, ends and D or L forms follow the SMILES beside them. X1 = O=C([C@H](CC1=CCC=CC1)N[*:1])[*:2]; 2Thi = N[C@@H](Cc1cccs1)C(=O)O

The nature of data set [1]: Stability of the compound in phosphate buffer at pH 7.5 in presence of rat liver homogenates. It is filed as ADME, tissue-based. To be noted: tissue homogenate. A digest of the protocol:
(§1)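 DiHPhe incubated with rat kidney or liver homogenate in phosphate buffer, pH 7.5, then checked for conversion to Phe.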

Data set [2] in a line: Stability of the compound in phosphate buffer at pH 7.5 in presence of rat kidney homogenates. In kind it is ADME, tissue-based. To be noted: tissue homogenate. The method in brief: as §1
The nature of data set [3]: Oxytocic activity in isolated rat uterus strips in Mg2+-free van Dyke-Hastings solution.
Data set [4] is filed under the species Rattus norvegicus. Nature of the data set: Vasopressor activity in phenoxybenzamine-treated rat. In kind it is functional. A digest of the protocol:
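Phenoxybenzamine-treated rats under urethane anesthesia. Potency referenced to the USP Posterior Pituitary Reference Standard.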

Data set [5] relates to Rattus norvegicus. Nature of the data set: Antidiuretic activity in iv dosed water loaded rat. In kind it is functional, Urine. A digest of the protocol: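 Water-loaded rats under ethanol anesthesia, peptide given intravenously. Potency referenced to the USP Posterior Pituitary Reference Standard.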
For data set [6], the species on record is Gallus gallus. The data set is described as follows: Vasodepressor activity in chicken. In kind it is functional.
A short description of data set [7]: Stability of the compound in potassium phosphate buffer at pH 7 assessed as hydrolysis by measuring Phe level in presence of alpha-amylase preparation and cyclohexadiene.
Data set [8] is described as follows: Stability of the compound in potassium phosphate buffer at pH 7 assessed as hydrolysis by measuring DiHPe level in presence of alpha-amylase preparation and cyclohexadiene.
Data set [9] can be described thus: Stability of the compound in 0.2 M potassium phosphate buffer at […] assessed as hydrolysis by measuring Tyr level in presence of alpha-amylase preparation and cyclohexadiene. It is filed as ADME. The method in brief:
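Aspergillus oryzae α-amylase preparation, 1 mg per 0.9 µmol peptide, in potassium phosphate buffer pH 7, with 1,4-cyclohexadiene (10 µL) and toluene, under N2, 37 °C, 17 h. Adjusted to pH 2.2 for amino acid analysis. Phe from a control of constituent amino acids plus enzyme subtracted to give Phe in residue 3.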

Data set [10] in a line: Oxytocic activity in isolated rat uterus strips in Mg2+-free solution.
Data set [11] in a line: Stability of the compound in 0.2 M potassium phosphate buffer at pH 7.7 assessed as hydrolysis by measuring Leu/Lys level in presence of alpha-amylase preparation. It is filed as ADME.
Data set [12] is described as follows: Stability of the compound in 0.2 M potassium phosphate buffer at pH 7.7 assessed as hydrolysis by measuring Tyr level in presence of alpha-amylase preparation. It is filed as ADME.
Data set [13] can be described thus: Stability of the compound in 0.2 M potassium phosphate buffer at pH 7.7 assessed as hydrolysis by measuring Gly level in presence of alpha-amylase preparation. It is filed as ADME.
A short description of data set [14]: Stability of the compound in 0.2 M potassium phosphate buffer at pH 7.7 assessed as hydrolysis by measuring Ile/Phe + DiHPe level in presence of alpha-amylase preparation. It is filed as ADME.

`N[C@@H](CC1=CCC=CC1)C(=O)O`: the Stability entry in data set [1] and in [2] was “Stable” in each case.
In the case of `NCCCC[C@H](NC(=O)[C@@H]1CCCN1C(=O)[C@@H]1CSSC[C@H](N)C(=O)N[C@@H](Cc2ccc(O)cc2)C(=O)N[C@@H](CO)C(=O)N[C@@H](CCC(N)=O)C(=O)N[C@@H](CC(N)=O)C(=O)N1)C(=O)NCC(N)=O` (H-CYSQNCPKG-NH2; disulfide 1-6), the Activity is on record as less than 0.01 U/mg in [3], less than 0.01 U/mg in data set [4], 0.08 U/mg in data set [5] and less than 0.01 U/mg in data set [6].
As for `NCCCC[C@H](NC(=O)[C@@H]1CCCN1C(=O)[C@@H]1CSSC[C@H](N)C(=O)N[C@@H](Cc2ccc(O)cc2)C(=O)N[C@@H](CC2=CCC=CC2)C(=O)N[C@@H](CCC(N)=O)C(=O)N[C@@H](CC(N)=O)C(=O)N1)C(=O)NCC(N)=O` (H-CY[X1]QNCPKG-NH2; disulfide 1-6), the Drug degradation is 8.7 mol% in data set [7], 66 mol% in data set [8] and 89 mol% in [9]. Moreover, the Activity amounted to 6 U/mg in [3], 129 U/mg in data set [4] and 125 U/mg in data set [5].
On to `NCCCC[C@H](NC(=O)[C@@H]1CCCN1C(=O)[C@@H]1CSSC[C@H](N)C(=O)N[C@@H](Cc2ccc(O)cc2)C(=O)N[C@@H](Cc2ccc(O)cc2)C(=O)N[C@@H](CCC(N)=O)C(=O)N[C@@H](CC(N)=O)C(=O)N1)C(=O)NCC(N)=O` (H-CYYQNCPKG-NH2; disulfide 1-6), for which the Activity is recorded as 0.07 U/mg in [4], 0.18 U/mg in data set [5], “<=0.01 U/mg” in data set [10] and 0.08 U/mg in [6].
Turning to `NCCCC[C@H](NC(=O)[C@@H]1CCCN1C(=O)[C@@H]1CSSC[C@H](N)C(=O)N[C@@H](Cc2ccc(O)cc2)C(=O)N[C@@H](Cc2cccs2)C(=O)N[C@@H](CCC(N)=O)C(=O)N[C@@H](CC(N)=O)C(=O)N1)C(=O)NCC(N)=O` (H-CY[2Thi]QNCPKG-NH2; disulfide 1-6), the Activity turned out to be 19 U/mg in data set [3], 243 U/mg in data set [4], 332 U/mg in data set [5] and 87 U/mg in [6].
The matching figures for `CC[C@H](C)[C@@H]1NC(=O)[C@H](Cc2ccc(O)cc2)NC(=O)[C@@H](N)CSSC[C@@H](C(=O)N2CCC[C@H]2C(=O)N[C@@H](CCCNC(=N)N)C(=O)NCC(N)=O)NC(=O)[C@H](CC(N)=O)NC(=O)[C@H](CCC(N)=O)NC1=O` [ARGIPRESTOCIN] (H-CYIQNCPRG-NH2; disulfide 1-6): 114 U/mg, 243 U/mg, 245 U/mg and 286 U/mg.
`NCCCC[C@H](NC(=O)[C@@H]1CCCN1C(=O)[C@@H]1CSSC[C@H](N)C(=O)N[C@@H](Cc2ccc(O)cc2)C(=O)N[C@@H](Cc2ccccc2)C(=O)N[C@@H](CCC(N)=O)C(=O)N[C@@H](CC(N)=O)C(=O)N1)C(=O)NCC(N)=O` [LYPRESSIN]: the Activity in data set [3] turned out to be 5 U/mg; in data set [4], 258 U/mg; in data set [5] it was 212 U/mg; in [6] it was 40 U/mg. The Drug degradation in data set [11] was determined as 101 mol%; in data set [12] it was 100 mol%; in data set [13], 73 mol%; in [14], 113 mol%.
For the molecule `CC[C@H](C)[C@@H]1NC(=O)[C@H](Cc2ccc(O)cc2)NC(=O)[C@@H](N)CSSC[C@@H](C(=O)N2CCC[C@H]2C(=O)N[C@@H](CCCCN)C(=O)NCC(N)=O)NC(=O)[C@H](CC(N)=O)NC(=O)[C@H](CCC(N)=O)NC1=O` (H-CYIQNCPKG-NH2; disulfide 1-6), the Activity in data set [3] worked out at 78 U/mg; in data set [4] it was 130 U/mg; in [5] it was 24 U/mg; in data set [6], 190 U/mg.
For `N=C(N)NCCC[C@H](NC(=O)[C@@H]1CCCN1C(=O)[C@@H]1CSSC[C@H](N)C(=O)N[C@@H](Cc2ccc(O)cc2)C(=O)N[C@@H](Cc2ccccc2)C(=O)N[C@@H](CCC(N)=O)C(=O)N[C@@H](CC(N)=O)C(=O)N1)C(=O)NCC(N)=O` [VASOPRESSIN], in that order: 16 U/mg, 380 U/mg, 429 U/mg and 57 U/mg.
